Converted amounts (≈) assume the structure as drawn.
How the values were obtained:
[1] = WHO-TDR: Cytotoxicity; assay type: toxicity, cell-based; settings: human, MRC5 cells
[2] = tested on: Plasmodium falciparum K1; assay: WHO-TDR: Malaria; assay type: functional, organism-based, Homo sapiens; settings: Erythrocyte
Summary of the method: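 A diverse library of 10,000 compounds from Life Chemicals, filtered for drug-likeness and reactive groups, was screened against the intra-erythrocytic Plasmodium falciparum K1 strain in human red blood cells. Previously published standard procedures were followed, with a reference drug as positive control. Antiplasmodial potency is given as IC50.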

[3] = tested on: Trypanosoma cruzi; assay: WHO-TDR: Chagas disease; assay type: functional, organism-based, Homo sapiens; settings: MRC5
Summary of the method: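 A diverse library of 10,000 compounds from Life Chemicals, filtered for drug-likeness and reactive groups, was screened against intracellular amastigotes of Trypanosoma cruzi Tulahuen CL2 beta-galactosidase strain. The parasites were grown in MRC-5SV2 human lung fibroblast host cells, and a reference drug served as positive control under previously published standard procedures. Antiparasitic potency is given as IC50.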

[4] = tested on: Trypanosoma brucei brucei; assay: WHO-TDR: Human African Trypanosomiasis (HAT); assay type: functional, organism-based; settings: Squib-427
Summary of the method: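 A diverse library of 10,000 compounds from Life Chemicals, filtered for drug-likeness and reactive groups, was screened against bloodstream forms of Trypanosoma brucei Squib 427 strain in a whole-organism assay. Previously published standard procedures were followed, with reference drugs serving as positive controls. Antiparasitic potency is given as IC50.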

[5] = tested on: Leishmania infantum; assay: WHO-TDR: Leishmaniasis; assay type: functional, organism-based, Mus musculus; settings: Macrophage
Summary of the method: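 A diverse library of 10,000 compounds from Life Chemicals, filtered for drug-likeness and reactive groups, was screened against whole organisms. The targets were intracellular amastigotes of Leishmania infantum MHOM/MA(BE)/67 growing in murine peritoneal macrophages. Previously published standard procedures were followed, with a reference drug as positive control. Antiparasitic potency is given as IC50.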

[6] = tested on: Schistosoma mansoni; assay: (§1) WHO-TDR: Schistosomiasis; assay type: functional; design: concentration or dose not given beside the values
Summary of the method: (§2)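 Activity appears as percent inhibition and as IC50. The underlying screen tested a diverse library of 10,000 compounds, supplied by Life Chemicals, on whole larval and/or adult worms of the Puerto Rican strain of Schistosoma mansoni.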

[7] = tested on: Onchocerca lienalis; assay: (§3) WHO-TDR: Onchocerciasis; assay type: functional; design: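 at 12.5 µM on microfilariae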
Summary of the method: (§4)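 Following previously published standard procedures, with reference drugs as positive controls, a diverse Life Chemicals library was tested on whole Onchocerca ochengi or Onchocerca lienalis microfilariae. The library held 10,000 compounds filtered for drug-likeness and reactive groups. Activity is recorded both as percent inhibition and as IC50.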

[8] = tested on: Brugia malayi; assay: (§5) WHO-TDR: Lymphatic Filariasis; assay type: functional; design: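 tested at 10 µM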
Summary of the method: (§6)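 Following previously published standard procedures, compounds were tested on whole Brugia malayi microfilariae, with reference drugs as positive controls. They came from a diverse Life Chemicals collection of 10,000 compounds filtered for drug-likeness and reactive groups. Results appear as percent inhibition and as IC50.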

[9] = tested on: Brugia malayi; assay: as §5; assay type: functional, organism-based; summary of the method: as §6
[10] = tested on: Brugia malayi; assay: as §5; assay type: functional; design: concentration or dose not given beside the values; summary of the method: as §6; remark: listed apart in the source
[11] = tested on: Brugia malayi; assay: as §5; assay type: functional, organism-based; summary of the method: as §6; remark: listed apart in the source
[12] = tested on: Onchocerca lienalis; assay: as §3; assay type: functional, organism-based; summary of the method: as §4
[13] = tested on: Schistosoma mansoni; assay: as §1; assay type: functional, organism-based; summary of the method: as §2

`O=C(COc1cccc2c1CCN(Cc1ccccc1F)C2=O)N1CCC(Cc2ccccc2)CC1` gave an IC50 [1] of 4.56 mg/L (≈ 9.37 µM), an IC50 [2] of 4.54 mg/L (≈ 9.33 µM) and an IC50 [3] of 0.557 mg/L (≈ 1.14 µM). For the same compound, the IC50 [4] was 0.473 mg/L (≈ 0.971 µM), the IC50 [5] was 4.73 mg/L (≈ 9.71 µM) and the “% Inhibition” value [6] was 0%. The “% Inhibition” value [7] was 0%, the “% Inhibition” value [8] was 100% and the IC50 [9] was 5.19 µM. The “% Inhibition” value [10] was 100% and the IC50 [11] was 4.95 µM.

For `O=C(Nc1nc2c(s1)CSc1ccccc1-2)C1COc2ccccc2O1` (stereo unspecified), the IC50 [1] was 2.62 mg/L (≈ 6.86 µM), the IC50 [2] was 4.75 mg/L (≈ 12.4 µM) and the IC50 [3] was 0.502 mg/L (≈ 1.31 µM). For the same compound, the IC50 [4] was 0.367 mg/L (≈ 0.96 µM), the IC50 [5] was 0.782 mg/L (≈ 2.04 µM) and the “% Inhibition” value [6] was 100%. The “% Inhibition” value [7] was 100%, the IC50 [12] was 1.42 mg/L (≈ 3.71 µM) and the “% Inhibition” value [8] was 33.33%. For the same compound, the “% Inhibition” value [10] was 0%.

Work on `O=C(Nc1nnc(S)s1)c1cc(Br)ccc1Cl` yielded an IC50 [1] of over 10.5 mg/L, an IC50 [2] of over 10.5 mg/L and an IC50 [3] of over 10.5 mg/L. For the same compound, the IC50 [4] was over 10.5 mg/L, the IC50 [5] was over 10.5 mg/L and the “% Inhibition” value [6] was 0%. For the same compound, the “% Inhibition” value [7] was 0%, the “% Inhibition” value [8] was 0% and the “% Inhibition” value [10] was 100%. The IC50 [11] was 0.853 µM.

For `COc1ccc(N2CCCS2(=O)=O)cc1NC(=O)c1cc(Cl)ccc1OC`, the IC50 [1] was over 12.3 mg/L, the IC50 [2] was over 12.3 mg/L and the IC50 [3] was 5.04 mg/L (≈ 12.3 µM). The IC50 [4] was 4.31 mg/L (≈ 10.5 µM), the IC50 [5] was 0.399 mg/L (≈ 0.971 µM) and the “% Inhibition” value [6] was 100%. For the same compound, the IC50 [13] was 4.3 µM and the “% Inhibition” value [7] was 13.3%.

With `Cc1ccc(NC(=O)c2oc3ccccc3c2NC(=O)CC(c2ccccc2)c2ccccc2)cc1C` the IC50 [1] was over 14.7 mg/L, the IC50 [2] was over 14.7 mg/L and the IC50 [3] was over 14.7 mg/L. For the same compound, the IC50 [4] was over 14.7 mg/L, the IC50 [5] was 4.75 mg/L (≈ 9.71 µM) and the “% Inhibition” value [6] was 100%. The IC50 [13] was 6.7 µM and the “% Inhibition” value [7] was 0%.

Work on `COC(=O)c1c(NC(=O)c2cc3ccccc3oc2=O)sc2c1CCN(Cc1ccccc1)C2` yielded an IC50 [1] of 8.92 mg/L (≈ 18.8 µM), an IC50 [2] of over 15.3 mg/L and an IC50 [3] of 0.637 mg/L (≈ 1.34 µM). For the same compound, the IC50 [4] was over 15.3 mg/L, the IC50 [5] was 4.96 mg/L (≈ 10.5 µM) and the “% Inhibition” value [6] was 0%. For the same compound, the “% Inhibition” value [7] was 0%, the “% Inhibition” value [8] was 100% and the “% Inhibition” value [10] was 100%. For the same compound, the IC50 [11] was 2.97 µM.

Compound `CCN(c1ccccc1)S(=O)(=O)c1ccc(C(=O)Nc2sc3c(c2C(=O)NC)CCCC3)cc1` has an IC50 [1] of over 11 mg/L, an IC50 [2] of 7.35 mg/L (≈ 14.8 µM) and an IC50 [3] of 5.24 mg/L (≈ 10.5 µM). The IC50 [4] was over 11 mg/L, the IC50 [5] was over 11 mg/L and the “% Inhibition” value [6] was 100%. For the same compound, the IC50 [13] was 9.9 µM and the “% Inhibition” value [7] was 13.3%.

With `CCOC(=O)c1ccc(NC(=O)CSc2nnc(NC(=O)C34CC5CC(CC(C5)C3)C4)s2)cc1` the IC50 [1] was over 15 mg/L, the IC50 [2] was over 15 mg/L and the IC50 [3] was over 15 mg/L. For the same compound, the IC50 [4] was over 15 mg/L, the IC50 [5] was over 15 mg/L and the “% Inhibition” value [6] was 0%. For the same compound, the “% Inhibition” value [7] was 40%, the “% Inhibition” value [8] was 100% and the IC50 [9] was 5.95 µM. The “% Inhibition” value [10] was 100% and the IC50 [11] was 7.07 µM.

`CCOc1ccc(C(=O)Nc2ccc(Nc3nc(C)cc(N(CC)CC)n3)cc2)cc1OCC` gave an IC50 [1] of 3.94 mg/L (≈ 8.5 µM), an IC50 [2] of 0.51 mg/L (≈ 1.1 µM) and an IC50 [3] of 0.428 mg/L (≈ 0.922 µM). The IC50 [4] was 4.4 mg/L (≈ 9.49 µM), the IC50 [5] was 4.5 mg/L (≈ 9.71 µM) and the “% Inhibition” value [6] was 100%. For the same compound, the IC50 [13] was 8.3 µM and the “% Inhibition” value [7] was 20%.

`Cc1ccc(NC(=O)CSc2nncc(=O)[nH]2)cc1Cl` gave an IC50 [1] of 2.55 mg/L (≈ 8.2 µM), an IC50 [2] of 3.64 mg/L (≈ 11.7 µM) and an IC50 [3] of 2.99 mg/L (≈ 9.61 µM). For the same compound, the IC50 [4] was 2.91 mg/L (≈ 9.37 µM), the IC50 [5] was over 9.32 mg/L and the “% Inhibition” value [6] was 100%. For the same compound, the IC50 [13] was 4.5 µM and the “% Inhibition” value [7] was 0%.

`O=C(CSc1nncc(=O)[nH]1)Nc1cc(C(F)(F)F)ccc1Cl` gave an IC50 [1] of over 10.9 mg/L, an IC50 [2] of over 10.9 mg/L and an IC50 [3] of over 10.9 mg/L. The IC50 [4] was over 10.9 mg/L, the IC50 [5] was over 10.9 mg/L and the “% Inhibition” value [6] was 100%. For the same compound, the IC50 [13] was 6.3 µM and the “% Inhibition” value [7] was 0%.

In the case of `CC(C)N1CCc2c(sc(NC(=O)c3cc4c(ccc5ccccc54)oc3=O)c2C(N)=O)C1`, the IC50 [1] is reported as 0.416 mg/L (≈ 0.901 µM), the IC50 [2] is reported as 0.572 mg/L (≈ 1.24 µM) and the IC50 [3] is reported as 0.149 mg/L (≈ 0.323 µM). The IC50 [4] was 0.478 mg/L (≈ 1.04 µM), the IC50 [5] was 0.484 mg/L (≈ 1.05 µM) and the “% Inhibition” value [6] was 0%. For the same compound, the “% Inhibition” value [7] was -1%, the “% Inhibition” value [8] was 100% and the IC50 [9] was 0.53 µM. For the same compound, the “% Inhibition” value [10] was 100% and the IC50 [11] was 0.53 µM.

From ChEMBL document CHEMBL2093137, “WHO-TDR NTD Screening”
